Results taken from publication PMC7984404 (Journal of Clinical Pharmacology, 2020).

Columns and labels:
Exposure parameters = type: in vivo, human; details: for AUC0-6, mean (%CV) / AUC0-6, median [range] / Cmax, mean (%CV) / Cmax, median [range]: popPK model-derived
Summary of the method: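 Final popPK model simulated concentration-time profiles from each subject's actual dosing history: single SC doses of 30 or 45 mg in adult HAE patients, and 0.05, 0.2 and 0.4 mg/kg single ascending doses in healthy adults. AUC0-6 came from simulated rich profiles by the trapezoidal rule, alongside Cmax, tmax and distribution and terminal half-lives. Values were summarised descriptively.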

[1] = cited from earlier work
[2] = tested on: pediatric patients with HAE; experiment: Time to onset of symptom relief; type: in vivo, human; details: for Median time to 50% probability of TOSR: pediatric HAE
Summary of the method: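 Pediatric HAE patients aged 2-17 received single SC 0.4 mg/kg (≤30 mg). The investigator scored symptoms before and after dosing. TOSR was the earliest time with ≥20% improvement in composite score and no component worsening. Model-predicted CTOSR, AUC0-TOSR, AUC0-6 and Cmax were related to TOSR by Kaplan-Meier curves stratified by exposure tertiles, and also by age group and sex.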

[3] = Population pharmacokinetic; type: in vivo, human
Summary of the method: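 Pooled data from healthy adults, adult HAE patients and pediatric HAE patients aged 2-17 (2172 plasma concentrations, LC-MS/MS) were fitted with a two-compartment model. It had first-order absorption, lag time, and allometric weight effects with estimated exponents. Between-subject variability was log-normal, with additive plus proportional residual error. Covariates were weight, age, sex, race and attack within 12 h. CIs came from about 1000 bootstrap replicates, with prediction-corrected VPC.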

[4] = adult patients with HAE, SC 30 mg, n = 4
[5] = adult patients with HAE, SC 45 mg, n = 4
[6] = healthy subjects, SC 0.4 mg/kg, n = 24
[7] = healthy subjects, SC 30 mg, n = 109
[8] = pediatric patients with HAE 2-5 years, SC 0.4 mg/kg, n = 2
[9] = pediatric patients with HAE, SC 0.4 mg/kg (≤30 mg)
[10] = final popPK model, typical value, reference 70 kg
[11] = typical 70-kg adult, final popPK model

NC(N)=NCCC[C@@H](N)C(=O)N[C@@H](CCCN=C(N)N)C(=O)N1CCC[C@H]1C(=O)N1C[C@H](O)C[C@H]1C(=O)NCC(=O)N[C@@H](Cc1cccs1)C(=O)N[C@@H](CO)C(=O)N1Cc2ccccc2C[C@@H]1C(=O)N1[C@H](C(=O)N[C@@H](CCCN=C(N)N)C(=O)O)C[C@@H]2CCCC[C@@H]21 [icatibant]
AUC0-6, mean (%CV) (Exposure parameters; [4]): 2725 (25.3) ng·h/mL
AUC0-6, median [range] (Exposure parameters; [4]): 2975 [1734‐3216] ng·h/mL
Cmax, mean (%CV) (Exposure parameters; [4]): 1279 (16.7) ng/mL
Cmax, median [range] (Exposure parameters; [4]): 1254 [1056‐1551] ng/mL
AUC0-6, mean (%CV) (Exposure parameters; [5]): 5473 (18.6) ng·h/mL
AUC0-6, median [range] (Exposure parameters; [5]): 5565 [4155‐6608] ng·h/mL
Cmax, mean (%CV) (Exposure parameters; [5]): 2136 (16.3) ng/mL
Cmax, median [range] (Exposure parameters; [5]): 2222 [1680‐2421] ng/mL
AUC0-6, mean (%CV) (Exposure parameters; [6]): 2669 (20.9) ng·h/mL
AUC0-6, median [range] (Exposure parameters; [6]): 2704 [1720‐3829] ng·h/mL
Cmax, mean (%CV) (Exposure parameters; [6]): 1240 (25.1) ng/mL
Cmax, median [range] (Exposure parameters; [6]): 1258 [836‐2120] ng/mL
AUC0-6, mean (%CV) (Exposure parameters; [7]): 2038 (23.8) ng·h/mL
AUC0-6, median [range] (Exposure parameters; [7]): 1941 [1126‐3311] ng·h/mL
Cmax, mean (%CV) (Exposure parameters; [7]): 974 (30.1) ng/mL
Cmax, median [range] (Exposure parameters; [7]): 915 [524‐2115] ng/mL
AUC0-6, mean (%CV) (Exposure parameters; [8]): 900 (24.6) ng·h/mL
AUC0-6, median [range] (Exposure parameters; [8]): 900 [744‐1056] ng·h/mL
Cmax, mean (%CV) (Exposure parameters; [8]): 692 (18.1) ng/mL
Cmax, median [range] (Exposure parameters; [8]): 692 [604‐780] ng/mL
Mean AUC0-6 lower than in adult patients with HAE treated with 30 mg (Exposure parameters; [9]): about 50%
Mean Cmax lower than in adult patients with HAE treated with 30 mg (Exposure parameters; [9]): ~42%
Time to achievement of maximum plasma concentrations ([1]; adults, single subcutaneous injection of 30 mg): ≤ 1 h
Parent drug excreted unchanged in human urine ([1]; human): < 10%
Median time to 50% probability of TOSR ([2]; first tertile of CTOSR): 2.00 h
Time within which all patients displayed resolution of symptoms ([2]; pediatric patients with HAE, single SC 0.4 mg/kg (≤30 mg)): ≤ 4 h
Median time to 50% probability of TOSR ([2]; second tertile of CTOSR): 1.03 h
Cl/F lower than in a 70-kg adult ([3]; 60-kg adolescent (aged 12-17 years), final popPK model): 7%
Time to complete absorption after dosing ([3]; SC dosing, expected from final popPK model): ≤ 1 h
Absorption half-life t1/2(a) ([3]; corresponding to ka = 3.27 h^–1, SC dosing, final popPK model): ~12.7 min
Allometric exponent of weight (weight/70) on Vc/F ([3]; final popPK model): 0.671
Allometric exponent of weight (weight/70) on Vp/F ([3]; final popPK model): 0.671
Multiplicative factor on Vc/F if female ([3]; final popPK model): 0.855
Multiplicative factor on Vc/F if nonwhite ([3]; final popPK model): 1.11
Typical Cl/F lower in females than in males ([3]; final popPK model): about 12%
Typical Cl/F lower in pediatric patients who experienced an acute attack ([3]; final popPK model): 9%
Typical Vc/F higher in nonwhite than in white subjects ([3]; final popPK model): 11%
ka (absorption rate constant) ([3]; final popPK model, SC dosing, n = 172 (adults and pediatric HAE), typical value): 3.27 h^–1
tlag (lag time) ([3]; final popPK model, SC dosing, n = 172, typical value): 0.0426 h
Vc/F (apparent central volume of distribution) ([3]; final popPK model, SC dosing, n = 172, typical value, reference 70 kg): 20.4 L
Cl/F (apparent total clearance) ([3]; final popPK model, SC dosing, n = 172, typical value, reference 70 kg, age 25): 15.4 L/h
Clp/F (apparent intercompartmental clearance) [3, 10]: 0.398 L/h
Vp/F (apparent peripheral volume of distribution) [3, 10]: 1.75 L
Clearance slower relative to a subject aged 25 years ([3]; subject aged 45 years, age effect of final popPK model): 20%
Cl/F lower than in a 70-kg adult ([3]; typical 40-kg child (aged 2-11 years), final popPK model): 25%
Distribution half-life t1/2(α) [3, 11]: 53.4 min
Terminal elimination half-life t1/2(β) [3, 11]: 3.2 h
